Test results reported in ChEMBL document CHEMBL1154352, “Toll-like receptor 7 selective synthetic oligoribonucleotide agonists: synthesis and structure-activity relationship studies” (J Med Chem, 2009).
Activity calls are given as the source filed them. The rule behind the calls is not given here.

Key:
[1] = Metabolic stability in human serum assessed as full length product remaining after 10 mins by HPLC; assay type: ADME, cell-free; settings: read-out: Stability
How it was run: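 About 0.5 A260 units compound in 1% human serum in PBS, 37 °C; aliquot taken at 10 min, analysed by anion-exchange HPLC for percent intact full-length product.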

[2] = target: T1, Toll-like receptor 8 (Homo sapiens) (UniProt Q9NR97); test: Activation of human TLR8 expressed in HEK293XL assessed as fold induction of NF-kappaB activity at 50 ug/ml after 18 hrs by reporter gene assay relative to control
T1 sequence (whole entry): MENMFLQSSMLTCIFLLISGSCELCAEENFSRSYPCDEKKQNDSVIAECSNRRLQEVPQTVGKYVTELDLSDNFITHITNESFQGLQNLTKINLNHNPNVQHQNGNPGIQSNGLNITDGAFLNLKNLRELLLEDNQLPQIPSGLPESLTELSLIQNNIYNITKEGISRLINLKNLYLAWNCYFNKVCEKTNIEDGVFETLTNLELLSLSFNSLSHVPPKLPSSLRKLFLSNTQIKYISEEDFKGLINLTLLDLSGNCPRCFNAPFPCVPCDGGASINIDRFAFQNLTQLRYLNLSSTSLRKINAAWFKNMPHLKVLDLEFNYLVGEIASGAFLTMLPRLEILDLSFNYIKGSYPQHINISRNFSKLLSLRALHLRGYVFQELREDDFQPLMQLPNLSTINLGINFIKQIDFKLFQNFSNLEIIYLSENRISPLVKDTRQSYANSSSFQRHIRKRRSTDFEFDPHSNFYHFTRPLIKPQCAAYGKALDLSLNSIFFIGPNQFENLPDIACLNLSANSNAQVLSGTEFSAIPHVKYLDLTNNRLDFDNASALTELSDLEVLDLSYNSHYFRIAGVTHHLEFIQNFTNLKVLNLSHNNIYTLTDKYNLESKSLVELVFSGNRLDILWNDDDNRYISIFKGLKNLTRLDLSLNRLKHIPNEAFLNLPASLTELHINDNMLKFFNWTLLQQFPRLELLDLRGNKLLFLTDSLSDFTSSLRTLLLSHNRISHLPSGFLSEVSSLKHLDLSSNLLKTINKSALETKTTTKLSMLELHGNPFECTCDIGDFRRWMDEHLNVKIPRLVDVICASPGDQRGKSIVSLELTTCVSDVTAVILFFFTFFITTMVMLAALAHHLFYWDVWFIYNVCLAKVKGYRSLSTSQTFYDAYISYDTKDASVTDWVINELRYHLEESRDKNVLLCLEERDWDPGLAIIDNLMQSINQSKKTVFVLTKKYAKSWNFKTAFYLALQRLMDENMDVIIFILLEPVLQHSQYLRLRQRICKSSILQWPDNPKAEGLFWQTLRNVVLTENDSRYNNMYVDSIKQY
How it was run: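 HEK293 cells stably expressing human TLR7 or TLR8, transiently transfected with SEAP reporter plasmid; medium replaced, SIMRA compounds added, 18 h incubation. Supernatant SEAP measured by QuantiBlue; expressed as fold increase in NF-κB activity over PBS control. Tabulated data at 50 μg/mL, representative of three independent experiments.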

[3] = target: Toll-like receptor 3 (Homo sapiens) (UniProt O15455); test: Activation of human TLR3 expressed in HEK293 assessed as induction of NF-kappaB activity reporter gene assay; assay type: cell-based
Chain of Toll-like receptor 3 (Homo sapiens) (O15455 whole entry): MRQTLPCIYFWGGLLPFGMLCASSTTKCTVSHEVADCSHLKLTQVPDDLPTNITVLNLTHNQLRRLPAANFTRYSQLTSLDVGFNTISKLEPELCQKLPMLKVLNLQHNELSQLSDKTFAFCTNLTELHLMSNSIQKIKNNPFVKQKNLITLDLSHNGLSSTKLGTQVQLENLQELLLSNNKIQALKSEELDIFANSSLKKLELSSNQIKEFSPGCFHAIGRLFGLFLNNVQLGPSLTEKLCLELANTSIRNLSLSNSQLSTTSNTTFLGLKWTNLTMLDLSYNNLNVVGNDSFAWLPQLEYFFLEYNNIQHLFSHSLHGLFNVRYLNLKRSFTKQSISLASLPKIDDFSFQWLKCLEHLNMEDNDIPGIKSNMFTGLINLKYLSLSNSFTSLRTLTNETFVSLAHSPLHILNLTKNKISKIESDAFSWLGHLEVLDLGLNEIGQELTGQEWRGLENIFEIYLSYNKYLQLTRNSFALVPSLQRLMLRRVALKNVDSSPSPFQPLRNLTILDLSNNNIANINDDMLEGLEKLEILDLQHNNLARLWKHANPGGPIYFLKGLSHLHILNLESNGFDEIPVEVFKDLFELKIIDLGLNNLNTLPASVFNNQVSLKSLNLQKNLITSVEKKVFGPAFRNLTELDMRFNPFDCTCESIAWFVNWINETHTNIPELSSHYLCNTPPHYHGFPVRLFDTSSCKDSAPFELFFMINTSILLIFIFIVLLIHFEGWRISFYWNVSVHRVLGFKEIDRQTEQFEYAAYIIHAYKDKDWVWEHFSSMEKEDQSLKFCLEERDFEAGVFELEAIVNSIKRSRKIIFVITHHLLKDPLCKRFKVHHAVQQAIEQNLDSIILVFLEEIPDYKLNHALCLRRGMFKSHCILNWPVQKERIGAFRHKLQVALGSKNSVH

| SMILES | remaining at 10 min [1] | fold change (FC) [2] | Activity [3] |
| --- | --- | --- | --- |
| Nc1ccn([C@@H]2O[C@H](CO)[C@@H](OP(=O)(S)OC[C@H]3O[C@@H](n4ccc(=O)[nH]c4=O)[C@H](O)[C@@H]3OP(=O)(S)OC[C@H]3O[C@@H](n4ccc(=O)[nH]c4=O)[C@H](O)[C@@H]3OP(=O)(S)OC[C@H]3O[C@@H](n4ccc5c(=O)[nH]c(N)nc54)[C@H](O)[C@@H]3OP(=O)(S)OC[C@H]3O[C@@H](n4ccc(=O)[nH]c4=O)[C@H](O)[C@@H]3OP(=O)(S)OC[C@H]3O[C@@H](n4ccc5c(=O)[nH]c(N)nc54)[C@H](O)[C@@H]3OP(=O)(S)OC[C@H]3O[C@@H](n4cnc5c(N)ncnc54)[C@H](O)[C@@H]3OP(=O)(S)OC[C@H]3O[C@@H](n4ccc5c(=O)[nH]c(N)nc54)[C@H](O)[C@@H]3OP(=O)(S)OC[C@H]3O[C@@H](n4ccc(N)nc4=O)[C@H](O)[C@@H]3OP(=O)(S)OC[C@H]3O[C@@H](n4ccc(=O)[nH]c4=O)[C@H](O)[C@@H]3OP(=O)(S)OC[C@H]3O[C@@H](n4ccc(=O)[nH]c4=O)[C@H](O)[C@@H]3OP(=O)(S)OCC(O)COP(=O)(S)O[C@H]3[C@@H](O)[C@H](n4ccc(=O)[nH]c4=O)O[C@@H]3COP(=O)(S)O[C@H]3[C@@H](O)[C@H](n4ccc(=O)[nH]c4=O)O[C@@H]3COP(=O)(S)O[C@H]3[C@@H](O)[C@H](n4ccc(N)nc4=O)O[C@@H]3COP(=O)(S)O[C@H]3[C@@H](O)[C@H](n4ccc5c(=O)[nH]c(N)nc54)O[C@@H]3COP(=O)(S)O[C@H]3[C@@H](O)[C@H](n4cnc5c(N)ncnc54)O[C@@H]3COP(=O)(S)O[C@H]3[C@@H](O)[C@H](n4ccc5c(=O)[nH]c(N)nc54)O[C@@H]3COP(=O)(S)O[C@H]3[C@@H](O)[C@H](n4ccc(=O)[nH]c4=O)O[C@@H]3COP(=O)(S)O[C@H]3[C@@H](O)[C@H](n4ccc5c(=O)[nH]c(N)nc54)O[C@@H]3COP(=O)(S)O[C@H]3[C@@H](O)[C@H](n4ccc(=O)[nH]c4=O)O[C@@H]3COP(=O)(S)O[C@H]3[C@@H](O)[C@H](n4ccc(=O)[nH]c4=O)O[C@@H]3COP(=O)(S)O[C@H]3[C@@H](O)[C@H](n4ccc(N)nc4=O)O[C@@H]3CO)[C@H]2O)c(=O)n1 (some centres not stated) | 85% | 1.5 | inactive |
| Nc1ccn([C@@H]2O[C@H](COP(=O)(S)O[C@H]3[C@@H](O)[C@H](n4ccc(N)nc4=O)O[C@@H]3COP(=O)(S)O[C@H]3[C@@H](O)[C@H](n4cnc5c(N)ncnc54)O[C@@H]3COP(=O)(S)O[C@H]3[C@@H](O)[C@H](n4ccc5c(=O)[nH]c(N)nc54)O[C@@H]3COP(=O)(S)O[C@H]3[C@@H](O)[C@H](n4ccc(=O)[nH]c4=O)O[C@@H]3COP(=O)(S)O[C@H]3[C@@H](O)[C@H](n4ccc(=O)[nH]c4=O)O[C@@H]3COP(=O)(S)O[C@H]3[C@@H](O)[C@H](n4ccc(N)nc4=O)O[C@@H]3COP(=O)(S)O[C@H]3[C@@H](O)[C@H](n4cnc5c(N)ncnc54)O[C@@H]3CO)[C@@H](OP(=O)(S)OC[C@H]3O[C@@H](n4ccc(=O)[nH]c4=O)[C@H](O)[C@@H]3OP(=O)(S)OC[C@H]3O[C@@H](n4ccc(=O)[nH]c4=O)[C@H](O)[C@@H]3OP(=O)(S)OC[C@H]3O[C@@H](n4ccc(=O)[nH]c4=O)[C@H](O)[C@@H]3OP(=O)(S)OCC(O)COP(=O)(S)O[C@H]3[C@@H](O)[C@H](n4ccc(=O)[nH]c4=O)O[C@@H]3COP(=O)(S)O[C@H]3[C@@H](O)[C@H](n4ccc(=O)[nH]c4=O)O[C@@H]3COP(=O)(S)O[C@H]3[C@@H](O)[C@H](n4ccc(=O)[nH]c4=O)O[C@@H]3COP(=O)(S)O[C@H]3[C@@H](O)[C@H](n4ccc(N)nc4=O)O[C@@H]3COP(=O)(S)O[C@H]3[C@@H](O)[C@H](n4ccc(N)nc4=O)O[C@@H]3COP(=O)(S)O[C@H]3[C@@H](O)[C@H](n4cnc5c(N)ncnc54)O[C@@H]3COP(=O)(S)O[C@H]3[C@@H](O)[C@H](n4ccc5c(=O)[nH]c(N)nc54)O[C@@H]3COP(=O)(S)O[C@H]3[C@@H](O)[C@H](n4ccc(=O)[nH]c4=O)O[C@@H]3COP(=O)(S)O[C@H]3[C@@H](O)[C@H](n4ccc(=O)[nH]c4=O)O[C@@H]3COP(=O)(S)O[C@H]3[C@@H](O)[C@H](n4ccc(N)nc4=O)O[C@@H]3COP(=O)(S)O[C@H]3[C@@H](O)[C@H](n4cnc5c(N)ncnc54)O[C@@H]3CO)[C@H]2O)c(=O)n1 (some centres not stated) | 72% | 1.8 | inactive |
| Nc1ccn([C@@H]2O[C@H](COP(=O)(S)O[C@H]3[C@@H](O)[C@H](n4cnc5c(N)ncnc54)O[C@@H]3COP(=O)(S)O[C@H]3[C@@H](O)[C@H](n4cnc5c(N)ncnc54)O[C@@H]3CO)[C@@H](OP(=O)(S)OC[C@H]3O[C@@H](n4ccc(=O)[nH]c4=O)[C@H](O)[C@@H]3OP(=O)(S)OC[C@H]3O[C@@H](n4ccc(=O)[nH]c4=O)[C@H](O)[C@@H]3OP(=O)(S)OC[C@H]3O[C@@H](n4ccc5c(=O)[nH]c(N)nc54)[C@H](O)[C@@H]3OP(=O)(S)OC[C@H]3O[C@@H](n4cnc5c(N)ncnc54)[C@H](O)[C@@H]3OP(=O)(S)OC[C@H]3O[C@@H](n4ccc5c(=O)[nH]c(N)nc54)[C@H](O)[C@@H]3OP(=O)(S)OC[C@H]3O[C@@H](n4ccc(N)nc4=O)[C@H](O)[C@@H]3OP(=O)(S)OC[C@H]3O[C@@H](n4ccc(=O)[nH]c4=O)[C@H](O)[C@@H]3OP(=O)(S)OC[C@H]3O[C@@H](n4ccc(=O)[nH]c4=O)[C@H](O)[C@@H]3OP(=O)(S)OCC(O)COP(=O)(S)O[C@H]3[C@@H](O)[C@H](n4ccc(=O)[nH]c4=O)O[C@@H]3COP(=O)(S)O[C@H]3[C@@H](O)[C@H](n4ccc(=O)[nH]c4=O)O[C@@H]3COP(=O)(S)O[C@H]3[C@@H](O)[C@H](n4ccc(N)nc4=O)O[C@@H]3COP(=O)(S)O[C@H]3[C@@H](O)[C@H](n4ccc5c(=O)[nH]c(N)nc54)O[C@@H]3COP(=O)(S)O[C@H]3[C@@H](O)[C@H](n4cnc5c(N)ncnc54)O[C@@H]3COP(=O)(S)O[C@H]3[C@@H](O)[C@H](n4ccc5c(=O)[nH]c(N)nc54)O[C@@H]3COP(=O)(S)O[C@H]3[C@@H](O)[C@H](n4ccc(=O)[nH]c4=O)O[C@@H]3COP(=O)(S)O[C@H]3[C@@H](O)[C@H](n4ccc(=O)[nH]c4=O)O[C@@H]3COP(=O)(S)O[C@H]3[C@@H](O)[C@H](n4ccc(N)nc4=O)O[C@@H]3COP(=O)(S)O[C@H]3[C@@H](O)[C@H](n4cnc5c(N)ncnc54)O[C@@H]3COP(=O)(S)O[C@H]3[C@@H](O)[C@H](n4cnc5c(N)ncnc54)O[C@@H]3CO)[C@H]2O)c(=O)n1 (some centres not stated) | 82% | 1 | inactive |
| Nc1ccn([C@@H]2O[C@H](COP(=O)(S)O[C@H]3[C@@H](O)[C@H](n4cnc5c(N)ncnc54)O[C@@H]3COP(=O)(S)O[C@H]3[C@@H](O)[C@H](n4cnc5c(N)ncnc54)O[C@@H]3CO)[C@@H](OP(=O)(S)OC[C@H]3O[C@@H](n4ccc(=O)[nH]c4=O)[C@H](O)[C@@H]3OP(=O)(S)OC[C@H]3O[C@@H](n4ccc5c(=O)[nH]c(N)nc54)[C@H](O)[C@@H]3OP(=O)(S)OC[C@H]3O[C@@H](n4ccc(N)nc4=O)[C@H](O)[C@@H]3OP(=O)(S)OC[C@H]3O[C@@H](n4ccc5c(=O)[nH]c(N)nc54)[C@H](O)[C@@H]3OP(=O)(S)OC[C@H]3O[C@@H](n4cnc5c(N)ncnc54)[C@H](O)[C@@H]3OP(=O)(S)OC[C@H]3O[C@@H](n4ccc(N)nc4=O)[C@H](O)[C@@H]3OP(=O)(S)OC[C@H]3O[C@@H](n4ccc(=O)[nH]c4=O)[C@H](O)[C@@H]3OP(=O)(S)OC[C@H]3O[C@@H](n4ccc(=O)[nH]c4=O)[C@H](O)[C@@H]3OP(=O)(S)OCC(O)COP(=O)(S)O[C@H]3[C@@H](O)[C@H](n4ccc(=O)[nH]c4=O)O[C@@H]3COP(=O)(S)O[C@H]3[C@@H](O)[C@H](n4ccc(=O)[nH]c4=O)O[C@@H]3COP(=O)(S)O[C@H]3[C@@H](O)[C@H](n4ccc(N)nc4=O)O[C@@H]3COP(=O)(S)O[C@H]3[C@@H](O)[C@H](n4cnc5c(N)ncnc54)O[C@@H]3COP(=O)(S)O[C@H]3[C@@H](O)[C@H](n4ccc5c(=O)[nH]c(N)nc54)O[C@@H]3COP(=O)(S)O[C@H]3[C@@H](O)[C@H](n4ccc(N)nc4=O)O[C@@H]3COP(=O)(S)O[C@H]3[C@@H](O)[C@H](n4ccc5c(=O)[nH]c(N)nc54)O[C@@H]3COP(=O)(S)O[C@H]3[C@@H](O)[C@H](n4ccc(=O)[nH]c4=O)O[C@@H]3COP(=O)(S)O[C@H]3[C@@H](O)[C@H](n4ccc(N)nc4=O)O[C@@H]3COP(=O)(S)O[C@H]3[C@@H](O)[C@H](n4cnc5c(N)ncnc54)O[C@@H]3COP(=O)(S)O[C@H]3[C@@H](O)[C@H](n4cnc5c(N)ncnc54)O[C@@H]3CO)[C@H]2O)c(=O)n1 (some centres not stated) | 83% | 0.3 | inactive |
